Measurements from PubChem BioAssay.
Inconclusive results are not listed.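 The calls were made as follows, unless noted: active = cell viability at or below a set limit in both duplicate runs, the limit being the all-compound median minus 4 SD (cut at about 23% in these data, passing the limit was not always enough); inconclusive = no clear call, values can overlap the other calls; inactive = the rest.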

Key:
[1] = S. cerevisiae growth inhibition in permissive medium (OD615), pilot counter-assay for S. cerevisiae lifespan shortening project, permissive growth control (AID 705;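 active = growth inhibition above 25% in both replicates, a cutoff set 3 SD above the mean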); conditions: OD615, 24 h, at 10 µM, stronger effect = higher value
In short: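 System: Engineered DeaD yeast | Buffer or medium: SC raffinose/galactose permissive medium | Incubation: Cells pre-grown 4 h, then 24 h compound exposure, 30 °C humidified | Measured by: Absorbance (optical density) at 615 nm | Read-out: Reduction in yeast growth (OD615)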

[2] = S. cerevisiae growth inhibition in restrictive medium, OD615, pilot screen, restrictive growth control, yeast lifespan reduction project (AID 706;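 active = growth inhibition above a set limit, 3 SD over mean compound inhibition, in both replicates, cut at about 43% in these data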;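 also: modified DeaD lifespan yeast strain shifted to restrictive glucose medium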); conditions: OD615, 48 h, at 10 µM, stronger effect = higher value
In short: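 Material: modified S. cerevisiae; Medium: glucose-based CSMM-D restrictive medium; Compound dosing: one concentration, 10 µM final, 0.25% DMSO; Incubation: 48 h compound exposure at 30 °C; Measured by: OD615.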

[3] = doxorubicin toxicity protection in MRP-1 cells – H69AR cells, CellTiter-Glo, duplicate, MRP-1 activator project, pilot screen (AID 807;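 active = viability increase at or above a cutoff of the median across tested compounds plus 3 SD, cut at about 8.5% in these data, passing the limit was not always enough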;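 also: compound pretreatment 18-22 h then 72 h combined with doxorubicin; 0% = doxorubicin alone and 100% = vehicle without doxorubicin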); conditions: H69AR viability with doxorubicin, CellTiter-Glo luminescence; at 10 µM; stronger effect = higher value
[4] = viability of HCT116 without oncogenic beta-catenin – human colon tumor cells, pilot screen (AID 823); conditions: HCT116 beta-catenin knockout viability, CellTiter-Glo, 60 h; at 10 µM; stronger effect = lower value;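 also: 0% = wells killed by 20 µM Hyamine and 100% = untreated DMSO cell wells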
[5] = viability of PTEN-null HCT116 cells – cell-based, HCT116 clonal line, CellTiter-Glo, pilot screen (AID 824;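 active = viability at or below 27.92% in each of two runs, the all-compound median minus 4 SD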;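 also: 0% = 20 µM Hyamine control and 100% = vehicle cell control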); conditions: HCT116 PTEN-deleted viability, 60 h, at 10 µM, stronger effect = lower value
[6] = RAM pathway blockade in budding yeast – dse1pr::URA3 reporter, 5-FOA selection, pilot screen (AID 869;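 active = inhibition over a set limit, the all-compound mean plus 3 SD, in both replicate runs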;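 also: 0% = DMSO wells with no growth and 100% = 10 µM 1-NA-PP1 with full growth; RAM network block rescues cells from 5-FOA so hits raise OD615 growth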); conditions: S. cerevisiae dse1pr::URA3 5-FOA growth, OD615, 2 d; at 10 µM; stronger effect = higher value; strain carries analog-sensitive mutant Cbk1 kinase
[7] = RAM signaling pathway blockade in yeast – S. cerevisiae, Pdr1DBD-CYC8 efflux-inhibited sensitized strain, primary screen (AID 1298;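 active = RAM network inhibition above 8.4% in each of two replicates, 3 SD over the compound average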;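 also: 0% = DMSO untreated cells without growth and 100% = 10 µM 1-NA-PP1 full growth; higher means more yeast growth rescued from 5-FOA killing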); conditions: S. cerevisiae cbk1-as DSE1-URA3 strain, 5-FOA growth OD615, 2 d; at 50 µM; stronger effect = higher value

Cc1c(C(=O)NCCCN2CCOCC2)sc2nc(-c3ccccc3)cn12
inactive: growth inhibition [1] -10.7% | growth inhibition [2] -11.8% | viability increase [3] -1.59% | viability [4] 92.2% | viability [5] 96% | inhibition [6] 3.44% | RAM network inhibition [7] -0.37%

CCOc1ccc2[nH]c(C)c(CN(C)C)c(=O)c2c1
inactive: growth inhibition [1] 1.46% | growth inhibition [2] 9.84% | viability increase [3] -1.41% | viability [4] 99.4% | viability [5] 95.1% | inhibition [6] -0.27% | RAM network inhibition [7] 4.03%

CCCC(=O)Nc1ccccc1-c1nnc(SC)[nH]c1=O
inactive: growth inhibition [1] -10.4% | growth inhibition [2] 1.72% | viability increase [3] -2.76% | viability [4] 113% | viability [5] 99.3% | inhibition [6] 1.06% | RAM network inhibition [7] 1.27%

Cn1c(=O)[nH]c(=O)c2c1nc(N1CCCC1)n2CC(O)COc1ccccc1 (centres undefined)
inactive: growth inhibition [1] -10.3% | growth inhibition [2] -7.92% | viability increase [3] -2.57% | viability [4] 100% | viability [5] 102% | inhibition [6] 2.5% | RAM network inhibition [7] 1.94%

Cn1c(=O)c2cc(S(=O)(=O)NC(C(=O)N3CCCCCC3)c3ccccc3)ccc2n(C)c1=O (centres undefined)
inactive: growth inhibition [1] -16.6% | growth inhibition [2] -23.3% | viability increase [3] -1.22% | viability [4] 104% | viability [5] 89.1% | inhibition [6] 0.175% | RAM network inhibition [7] 2.61%

CCCCCn1c(SCc2cccc(C)c2)nc2c1c(=O)[nH]c(=O)n2C
inactive: growth inhibition [1] -12.8% | growth inhibition [2] -18.8% | viability increase [3] -7.54% | viability [4] 70.1% | viability [5] 66.4% | inhibition [6] 1.67% | RAM network inhibition [7] 5.94%

COC(=O)c1c(C)oc2ccc(OC(=O)c3cccs3)cc12
inactive: growth inhibition [1] 4.65% | growth inhibition [2] -15% | viability increase [3] 1.81% | viability [4] 96.3% | viability [5] 99.5% | inhibition [6] 0.81% | RAM network inhibition [7] 0.1%

Cc1cc(C)nc(NS(=O)(=O)c2ccc(NC(=O)c3ccc4c(c3)OCO4)cc2)n1
inactive: growth inhibition [1] -6.52% | growth inhibition [2] -0.9% | viability increase [3] 5.22% | viability [4] 100% | viability [5] 95.9% | inhibition [6] 1.28% | RAM network inhibition [7] -0.21%

N#CCC(=O)Nc1sc2c(c1C(N)=O)CCCC2
inactive: growth inhibition [1] -12.7% | growth inhibition [2] -7.35% | viability increase [3] -1.93% | viability [4] 97.5% | viability [5] 99.9% | inhibition [6] 3.18% | RAM network inhibition [7] 0.67%

CCC(C)Nc1ncnc2c1cnn2Cc1ccc(Cl)cc1 (centres undefined)
inactive: growth inhibition [1] -13.7% | growth inhibition [2] -18.8% | viability increase [3] 6.18% | viability [4] 85.5% | viability [5] 86.7% | inhibition [6] -0.295% | RAM network inhibition [7] 2.14%

CCc1nnc(NC(=O)c2cccs2)s1
inactive: growth inhibition [1] -21.3% | growth inhibition [2] -3.98% | viability increase [3] 2.17% | viability [4] 102% | viability [5] 90.1% | inhibition [6] 1.29% | RAM network inhibition [7] 0.32%

CC1Cc2ccccc2N1C1=NS(=O)(=O)c2ccccc21 (centres undefined)
inactive: growth inhibition [1] -3.44% | growth inhibition [2] -25.5% | viability increase [3] -1.97% | viability [4] 91.7% | viability [5] 96.5% | inhibition [6] 2.68% | RAM network inhibition [7] 7%

O=C(CCN1C(=O)c2ccccc2C1=O)Nc1ccncc1
inactive: growth inhibition [1] 0.69% | growth inhibition [2] -3.13% | viability increase [3] 3.4% | viability [4] 98.5% | viability [5] 105% | inhibition [6] 1.6% | RAM network inhibition [7] 1.47%

CCN(CC)c1ccc(NC(=O)Cn2cc3c(n2)CCC(C)C3)c(C)c1 (centres undefined)
inactive: growth inhibition [1] 2.12% | growth inhibition [2] 1.57% | viability increase [3] 2.97% | viability [4] 80.4% | viability [5] 76.2% | inhibition [6] 0.835% | RAM network inhibition [7] -1.78%

CC(=O)c1ccc(Nc2cc(C)nc3nc(C)nn23)cc1
inactive: growth inhibition [1] -0.07% | growth inhibition [2] -9.04% | viability increase [3] -3.3% | viability [4] 103% | viability [5] 100% | inhibition [6] 0.72% | RAM network inhibition [7] -1.56%

O=C(c1ccccc1F)N1CCN=C1SCc1cccnc1
inactive: growth inhibition [1] -22.1% | growth inhibition [2] 1.65% | viability increase [3] -1.2% | viability [4] 96.8% | viability [5] 99.8% | inhibition [6] 0.695% | RAM network inhibition [7] 4.47%

COc1ccc(CN2CCNC(=O)C2CC(=O)O)c(OC)c1 (centres undefined)
inactive: growth inhibition [1] -18.7% | growth inhibition [2] -24% | viability increase [3] -2.1% | viability [4] 105% | viability [5] 93.1% | inhibition [6] 2.47% | RAM network inhibition [7] 1.42%

Cc1ccc(C)c2[nH]c(=O)c(CCNC(=O)C(C)C)cc12
inactive: growth inhibition [1] -14.5% | growth inhibition [2] -18.6% | viability increase [3] -0.31% | viability [4] 102% | viability [5] 104% | inhibition [6] 1.83% | RAM network inhibition [7] 2.82%

O=C(O)C1C2C=CC(C2)C1C(=O)OCC1CCCO1 (centres undefined)
inactive: growth inhibition [1] -6.31% | growth inhibition [2] 1.68% | viability increase [3] -1.53% | viability [4] 98.1% | viability [5] 94.8% | inhibition [6] 0.865% | RAM network inhibition [7] 1.34%

Cc1cccc(CCNC(=O)CN(C)S(=O)(=O)c2ccc3c(c2)c(=O)n(C)c(=O)n3C)c1
inactive: growth inhibition [1] -12.1% | growth inhibition [2] -22.2% | viability increase [3] -0.92% | viability [4] 102% | viability [5] 90.4% | inhibition [6] 1.75% | RAM network inhibition [7] 2.91%

CCCc1cc(C(=O)NCc2ccc(OC)cc2)no1
inactive: growth inhibition [1] -7.46% | growth inhibition [2] 18.4% | viability increase [3] -0.95% | viability [4] 107% | viability [5] 99.3% | inhibition [6] 1.78% | RAM network inhibition [7] -0.68%

COc1ccc(S(=O)(=O)N2Cc3ccccc3CC2C(=O)O)cc1OC (centres undefined)
inactive: growth inhibition [1] 6.5% | growth inhibition [2] 3.09% | viability increase [3] 0.39% | viability [4] 104% | viability [5] 96.1% | inhibition [6] 1.33% | RAM network inhibition [7] 5.1%

CCOc1ccccc1NC(=O)CSc1nnc(-c2ccco2)n1Cc1ccco1
inactive: growth inhibition [1] 3.23% | growth inhibition [2] 2.22% | viability increase [3] -2.48% | viability [4] 95.7% | viability [5] 88.2% | inhibition [6] -0.165% | RAM network inhibition [7] 3.85%

CCCC(=O)C1=C(O)C(C(=O)OC)C(C)(C)CC1=NC (centres undefined)
inactive: growth inhibition [1] -14.5% | growth inhibition [2] -12.3% | viability increase [3] 0.12% | viability [4] 95.3% | viability [5] 94.9% | inhibition [6] 0.54% | RAM network inhibition [7] 0.46%

COc1ccc(N2C(=O)CC(NCc3cccc(F)c3)C2=O)cc1 (centres undefined)
inactive: growth inhibition [1] -6.89% | growth inhibition [2] -3.85% | viability increase [3] -0.75% | viability [4] 99.3% | viability [5] 98% | inhibition [6] 0.82% | RAM network inhibition [7] 5.38%

CN1CCN(C(=O)c2ccc3c(c2)N(Cc2cccc(Cl)c2)C(=O)c2ccccc2S3=O)CC1 (centres undefined)
inactive: growth inhibition [1] -4.92% | growth inhibition [2] -10.7% | viability increase [3] -3.66% | viability [4] 102% | viability [5] 99.1% | inhibition [6] 0.63% | RAM network inhibition [7] 6.41%

Cc1cc(C)c(C#N)c(SCC(=O)c2cccs2)n1
inactive: growth inhibition [1] -9.34% | growth inhibition [2] 1.01% | viability increase [3] -4.41% | viability [4] 78% | viability [5] 84.8% | inhibition [6] 1.6% | RAM network inhibition [7] 0.97%

O=C(c1ccco1)N1CCN(c2ncccn2)CC1
inactive: growth inhibition [1] -12.9% | growth inhibition [2] -5.72% | viability increase [3] -1.88% | viability [4] 98.9% | viability [5] 96.3% | inhibition [6] 2.97% | RAM network inhibition [7] -0.22%

Cc1cccc(NC(=O)CSc2nnc(-c3ccccc3)n2N)c1
inactive: growth inhibition [1] -0.87% | growth inhibition [2] 0.675% | viability increase [3] -1.81% | viability [4] 100% | viability [5] 98.9% | inhibition [6] 1.93% | RAM network inhibition [7] 4.31%

Cc1cc(N2CCC(N(C)C3CCCC3)CC2)nc2cc(O)ccc12
inactive: growth inhibition [1] -8.33% | growth inhibition [2] -9.98% | viability increase [3] -7.96% | viability [4] 53.9% | viability [5] 53.7% | inhibition [6] 2.4% | RAM network inhibition [7] 2.21%

COc1ccc(C(=O)N2CCN(c3ccc(C)cc3C)CC2)cc1OC
inactive: growth inhibition [1] -12.4% | growth inhibition [2] -0.18% | viability increase [3] 3.24% | viability [4] 72.9% | viability [5] 85.7% | inhibition [6] 1.66% | RAM network inhibition [7] 2.92%

CCOC(=O)CCCSc1nc2sc(C)c(C)c2c(=O)[nH]1
inactive: growth inhibition [1] -12.1% | growth inhibition [2] -15.5% | viability increase [3] -0.74% | viability [4] 102% | viability [5] 98.5% | inhibition [6] 3.01% | RAM network inhibition [7] 3.95%

O=C(Nc1ccccc1Oc1ccccc1)C1CC1
inactive: growth inhibition [1] -13.6% | growth inhibition [2] 3.26% | viability increase [3] -2.26% | viability [4] 89.5% | viability [5] 93.1% | inhibition [6] 0.595% | RAM network inhibition [7] 3.21%

CCCC(=O)c1c(NC)cc(C)oc1=O
inactive: growth inhibition [1] -7.03% | growth inhibition [2] 4.71% | viability increase [3] -0.53% | viability [4] 97.2% | viability [5] 92.2% | inhibition [6] 0.62% | RAM network inhibition [7] 3.99%

Cc1ccccc1C(=O)NCCN=C1NS(=O)(=O)c2ccccc21
inactive: growth inhibition [1] -7.76% | growth inhibition [2] 10.5% | viability increase [3] 0.1% | viability [4] 113% | viability [5] 103% | inhibition [6] 0.69% | RAM network inhibition [7] 1.88%

COC(=O)C1=CN(CCCN2CCCC2=O)C=C(C(=O)OC)C1c1ccccc1C(F)(F)F
inactive: growth inhibition [1] -10% | growth inhibition [2] 1.3% | viability increase [3] -6.27% | viability [4] 39.6% | viability [5] 35.7% | inhibition [6] 0.125% | RAM network inhibition [7] 1.94%

COc1ccc(/C(N)=C/C(=O)C(C)(C)C)cc1
inactive: growth inhibition [1] -14.2% | growth inhibition [2] -11.6% | viability increase [3] 0.55% | viability [4] 96.1% | viability [5] 98.2% | inhibition [6] 2.5% | RAM network inhibition [7] 4.84%
